# Assay results published in ChEMBL document CHEMBL1136326, “New benzylidenethiazolidinediones as antibacterial agents” (2003).
# Tested on: Enterococcus faecalis
# Assay: Minimal inhibitory concentration (antibacterial activity) against Enterococcus faecalis 7 (EFAE)
# Format: functional
# Conditions: not given
# Procedure, shortened: (§1)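 Broth microdilution in cation-adjusted Mueller Hinton broth. Compounds in DMSO were diluted 1:10 with water to a 256 ug/mL solution, then serially 2-fold diluted, giving 0.06 to 64 μg/mL. Inoculum about 1 × 10^6 cfu/mL. Incubation at 35 C for 24 h. MIC is the lowest concentration that inhibits visible growth.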
row,SMILES,MIC [µg/mL]
1,CCCc1c(OCC(O)COc2ccc(/C=C3\SC(=O)N(C)C3=O)cc2)ccc(Cl)c1Cl (stereo in doubt; 6),>64
2,CCCc1c(OCC(O)COc2ccc(/C=C3\SC(=O)N(C)C3=O)cc2)ccc(Cl)c1Cl (stereo in doubt; 12),4

# Same assay, conditions: Enterococcus faecalis; read-out: MIC
row,SMILES,MIC [µg/mL]
1,CCCc1c(OCCCOc2ccc(/C=C3\SC(=O)NC3=O)cc2)ccc(Cl)c1Cl,> 64
2,O=C1NC(=O)/C(=C/c2ccc(OCC(O)COc3ccc(Cl)c(Cl)c3Cl)cc2)S1 (centres undefined),> 64
3,O=C1NC(=O)/C(=C/c2ccc(OCC(O)COc3ccc(Cl)c(Cl)c3)cc2)S1 (centres undefined),> 64
4,CCc1ccccc1OCC(O)COc1ccc(/C=C2\SC(=O)NC2=O)cc1 (centres undefined),32
5,CCCc1c(OCC(=O)COc2ccc(/C=C3\SC(=O)NC3=O)cc2)ccc(Cl)c1Cl,> 64
6,Cc1ccccc1OCC(O)COc1ccc(/C=C2\SC(=O)NC2=O)cc1 (centres undefined),> 64
7,CCCc1c(OC[C@H](O)COc2ccc(/C=C3\SC(=O)NC3=O)cc2)ccc(Cl)c1Cl,64
8,O=C1NC(=O)/C(=C/c2ccc(OCC(O)COc3ccccc3)cc2)S1 (centres undefined),> 64
9,CCCc1c(OCC(O)COc2ccc(CC3SC(=O)NC3=O)cc2)ccc(Cl)c1Cl (centres undefined),16
10,CCCc1c(OCC(N)COc2ccc(/C=C3\SC(=O)NC3=O)cc2)ccc(Cl)c1Cl (centres undefined),32
11,CCCc1c(OC[C@@H](O)COc2ccc(/C=C3\SC(=O)NC3=O)cc2)ccc(Cl)c1Cl,4
12,CCCc1cc(Cl)c(Cl)cc1OCC(O)COc1ccc(/C=C2\SC(=O)NC2=O)cc1 (centres undefined),8
13,CCCc1c(OCC(O)COc2ccc(/C=C3\CC(=O)NC3=O)cc2)ccc(Cl)c1Cl (centres undefined),64
14,CCCc1c(OCC(O)COc2ccc(/C=C3\NC(=O)NC3=O)cc2)ccc(Cl)c1Cl (centres undefined),4
15,CCCc1c(OCC(O)COc2ccc(/C=C3\OC(=O)NC3=O)cc2)ccc(Cl)c1Cl (centres undefined),16
16,CCCc1ccccc1OCC(O)COc1ccc(/C=C2\SC(=O)NC2=O)cc1 (centres undefined),> 64

# Tested on: Staphylococcus aureus
# Assay: Minimal inhibitory concentration (antibacterial activity) against Staphylococcus aureus Oxford (SAUR)
# Format: functional
# Conditions: not given
# Procedure, shortened: as §1
row,SMILES,MIC [µg/mL]
1,CCCc1c(OCC(O)COc2ccc(/C=C3\SC(=O)N(C)C3=O)cc2)ccc(Cl)c1Cl (stereo in doubt; 6),>64
2,CCCc1c(OCC(O)COc2ccc(/C=C3\SC(=O)N(C)C3=O)cc2)ccc(Cl)c1Cl (stereo in doubt; 12),8

# Same assay, conditions: Staphylococcus aureus; read-out: MIC
row,SMILES,MIC [µg/mL]
1,CCCc1c(OCCCOc2ccc(/C=C3\SC(=O)NC3=O)cc2)ccc(Cl)c1Cl,> 64
2,O=C1NC(=O)/C(=C/c2ccc(OCC(O)COc3ccc(Cl)c(Cl)c3Cl)cc2)S1 (centres undefined),> 64
3,O=C1NC(=O)/C(=C/c2ccc(OCC(O)COc3ccc(Cl)c(Cl)c3)cc2)S1 (centres undefined),> 64
4,CCc1ccccc1OCC(O)COc1ccc(/C=C2\SC(=O)NC2=O)cc1 (centres undefined),16
5,CCCc1c(OCC(=O)COc2ccc(/C=C3\SC(=O)NC3=O)cc2)ccc(Cl)c1Cl,> 64
6,Cc1ccccc1OCC(O)COc1ccc(/C=C2\SC(=O)NC2=O)cc1 (centres undefined),64
7,CCCc1c(OC[C@H](O)COc2ccc(/C=C3\SC(=O)NC3=O)cc2)ccc(Cl)c1Cl,1
8,O=C1NC(=O)/C(=C/c2ccc(OCC(O)COc3ccccc3)cc2)S1 (centres undefined),> 64
9,CCCc1c(OCC(O)COc2ccc(CC3SC(=O)NC3=O)cc2)ccc(Cl)c1Cl (centres undefined),8
10,CCCc1c(OCC(N)COc2ccc(/C=C3\SC(=O)NC3=O)cc2)ccc(Cl)c1Cl (centres undefined),16
11,CCCc1c(OC[C@@H](O)COc2ccc(/C=C3\SC(=O)NC3=O)cc2)ccc(Cl)c1Cl,2
12,CCCc1cc(Cl)c(Cl)cc1OCC(O)COc1ccc(/C=C2\SC(=O)NC2=O)cc1 (centres undefined),8
13,CCCc1c(OCC(O)COc2ccc(/C=C3\CC(=O)NC3=O)cc2)ccc(Cl)c1Cl (centres undefined),> 64
14,CCCc1c(OCC(O)COc2ccc(/C=C3\NC(=O)NC3=O)cc2)ccc(Cl)c1Cl (centres undefined),4
15,CCCc1c(OCC(O)COc2ccc(/C=C3\OC(=O)NC3=O)cc2)ccc(Cl)c1Cl (centres undefined),16
16,CCCc1ccccc1OCC(O)COc1ccc(/C=C2\SC(=O)NC2=O)cc1 (centres undefined),16

# Tested on: not listed separately
# Assay: Minimal inhibitory concentration (antibacterial activity) against […] ERY2 (SPNE)
# Format: functional
# Conditions: not given
# Procedure, shortened: as §1
row,SMILES,MIC [µg/mL]
1,CCCc1c(OCC(O)COc2ccc(/C=C3\SC(=O)N(C)C3=O)cc2)ccc(Cl)c1Cl (stereo in doubt; 6),>64
2,CCCc1c(OCC(O)COc2ccc(/C=C3\SC(=O)N(C)C3=O)cc2)ccc(Cl)c1Cl (stereo in doubt; 12),1

# Same assay, conditions: Streptococcus pneumoniae; read-out: MIC
row,SMILES,MIC [µg/mL]
1,CCCc1c(OCCCOc2ccc(/C=C3\SC(=O)NC3=O)cc2)ccc(Cl)c1Cl,> 64
2,O=C1NC(=O)/C(=C/c2ccc(OCC(O)COc3ccc(Cl)c(Cl)c3Cl)cc2)S1 (centres undefined),> 64
3,O=C1NC(=O)/C(=C/c2ccc(OCC(O)COc3ccc(Cl)c(Cl)c3)cc2)S1 (centres undefined),> 64
4,CCc1ccccc1OCC(O)COc1ccc(/C=C2\SC(=O)NC2=O)cc1 (centres undefined),16
5,CCCc1c(OCC(=O)COc2ccc(/C=C3\SC(=O)NC3=O)cc2)ccc(Cl)c1Cl,> 64
6,Cc1ccccc1OCC(O)COc1ccc(/C=C2\SC(=O)NC2=O)cc1 (centres undefined),32
7,CCCc1c(OC[C@H](O)COc2ccc(/C=C3\SC(=O)NC3=O)cc2)ccc(Cl)c1Cl,1
8,O=C1NC(=O)/C(=C/c2ccc(OCC(O)COc3ccccc3)cc2)S1 (centres undefined),64
9,CCCc1c(OCC(O)COc2ccc(CC3SC(=O)NC3=O)cc2)ccc(Cl)c1Cl (centres undefined),8
10,CCCc1c(OCC(N)COc2ccc(/C=C3\SC(=O)NC3=O)cc2)ccc(Cl)c1Cl (centres undefined),2
11,CCCc1c(OC[C@@H](O)COc2ccc(/C=C3\SC(=O)NC3=O)cc2)ccc(Cl)c1Cl,2
12,CCCc1cc(Cl)c(Cl)cc1OCC(O)COc1ccc(/C=C2\SC(=O)NC2=O)cc1 (centres undefined),4
13,CCCc1c(OCC(O)COc2ccc(/C=C3\CC(=O)NC3=O)cc2)ccc(Cl)c1Cl (centres undefined),64
14,CCCc1c(OCC(O)COc2ccc(/C=C3\NC(=O)NC3=O)cc2)ccc(Cl)c1Cl (centres undefined),4
15,CCCc1c(OCC(O)COc2ccc(/C=C3\OC(=O)NC3=O)cc2)ccc(Cl)c1Cl (centres undefined),32
16,CCCc1ccccc1OCC(O)COc1ccc(/C=C2\SC(=O)NC2=O)cc1 (centres undefined),2
